For test [1], the target named is T1, Adrenergic receptor alpha-2 (Homo sapiens, UniProt P08913+P18825+P18089).
T1 sequence (P08913 whole entry): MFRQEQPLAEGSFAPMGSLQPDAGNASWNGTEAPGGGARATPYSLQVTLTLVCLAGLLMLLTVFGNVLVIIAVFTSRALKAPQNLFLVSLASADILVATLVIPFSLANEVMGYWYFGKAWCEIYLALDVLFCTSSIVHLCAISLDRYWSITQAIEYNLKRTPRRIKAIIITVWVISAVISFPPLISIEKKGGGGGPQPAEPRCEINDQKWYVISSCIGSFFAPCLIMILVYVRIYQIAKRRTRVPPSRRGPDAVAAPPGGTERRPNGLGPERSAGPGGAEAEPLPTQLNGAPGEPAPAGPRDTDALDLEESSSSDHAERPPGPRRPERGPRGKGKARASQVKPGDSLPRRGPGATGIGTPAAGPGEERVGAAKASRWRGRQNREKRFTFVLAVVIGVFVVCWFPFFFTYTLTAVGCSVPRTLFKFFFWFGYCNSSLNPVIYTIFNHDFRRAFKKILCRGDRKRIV
T1 sequence (P18825 whole entry): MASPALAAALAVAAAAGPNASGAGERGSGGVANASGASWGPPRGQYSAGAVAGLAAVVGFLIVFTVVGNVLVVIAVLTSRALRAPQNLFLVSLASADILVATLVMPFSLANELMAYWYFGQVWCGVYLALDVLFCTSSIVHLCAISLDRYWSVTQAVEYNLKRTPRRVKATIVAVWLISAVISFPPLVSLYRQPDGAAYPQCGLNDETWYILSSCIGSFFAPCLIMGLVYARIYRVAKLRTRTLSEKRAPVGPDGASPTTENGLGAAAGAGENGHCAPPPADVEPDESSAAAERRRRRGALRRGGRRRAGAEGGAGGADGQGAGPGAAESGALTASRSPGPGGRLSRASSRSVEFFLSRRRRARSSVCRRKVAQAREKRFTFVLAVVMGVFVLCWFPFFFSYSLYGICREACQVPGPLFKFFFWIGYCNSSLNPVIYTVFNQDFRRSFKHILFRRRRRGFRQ
T1 sequence (P18089 whole entry): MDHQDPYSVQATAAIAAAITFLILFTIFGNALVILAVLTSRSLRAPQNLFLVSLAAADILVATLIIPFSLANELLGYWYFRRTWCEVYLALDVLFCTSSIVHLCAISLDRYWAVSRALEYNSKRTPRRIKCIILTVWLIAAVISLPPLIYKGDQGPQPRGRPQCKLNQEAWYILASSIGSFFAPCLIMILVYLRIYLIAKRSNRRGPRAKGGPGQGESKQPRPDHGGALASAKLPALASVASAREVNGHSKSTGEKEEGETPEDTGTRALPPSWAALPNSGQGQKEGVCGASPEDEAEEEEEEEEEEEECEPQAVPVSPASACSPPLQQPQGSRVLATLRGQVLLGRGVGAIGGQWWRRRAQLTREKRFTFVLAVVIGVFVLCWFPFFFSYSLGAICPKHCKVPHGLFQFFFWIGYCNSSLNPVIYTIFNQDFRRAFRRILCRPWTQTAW
Nature of the test: Agonistic potency at alpha 2-Adrenergic receptor for inhibition of 10 uM forskolin-elicited stimulation of adenylate cyclase in human platelet membranes. It is filed as functional, cell membranes. A digest of the protocol: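 Human platelet membranes (10–15 μg protein/tube) added to medium preincubated 5 min at 37 °C: 0.1 mM [α-32P]ATP, 0.1 mM cAMP, adenosine deaminase, 0.1 mM rolipram, 0.2 mM EGTA, creatine phosphate/kinase, BSA, 1 μM GTP, 10 μM forskolin, 1 mM MgCl2, 50 mM Tris-HCl pH 7.4. Stopped with zinc acetate/Na2CO3. Product is cAMP (pmol/min/mg), triplicate points. Adjusted EC50 is taken from dose-response curves.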

Test [2] deals with T1, Adrenergic receptor alpha-2. Nature of the test: Binding affinity against alpha-2 adrenergic receptor in guinea pig cerebral cortical membranes by displacement of [3H]clonidine. Further details: species or system Cavia porcellus. To be noted: target entry is the homologue from another species. A digest of the protocol:
(§1)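 Nonspecific binding defined with 10 μM clonidine. Points in triplicate, reported as percent of control; experiment repeated three times.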
On the technique in general: Loss of bound radioactivity is the signal in a displacement assay; it reports binding, not function.

The next test concerns the target Adrenergic receptor beta (Rattus norvegicus, UniProt P18090+P10608+P26255). Nature of the test: Agonistic potency at beta adrenergic receptor for the stimulation of accumulation of cyclic AMP in cultured C6 glioma cells. The format is functional, cell-based. A digest of the protocol:
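C6 glioma cells subcultured the day before and washed in HEPES-buffered saline (pH 7.4). Preincubated 10 min with 30 μM rolipram, then agonist for 10 min. Stopped with 0.1 M HCl. cAMP measured by commercial kit. Adjusted EC50 is taken from dose-response curves.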

Test [3] deals with Beta-1 adrenergic receptor (Cavia porcellus, UniProt B0FL73). Description: Agonistic potency at beta-1 adrenergic receptor for the percent maximal increase in contraction rate of isolated guinea pig atria. It is filed as functional. A digest of the protocol: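 Isolated guinea pig atria, giving percent of maximal rate increase for four individual preparations.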
Sequence of Beta-1 adrenergic receptor (B0FL73 whole entry): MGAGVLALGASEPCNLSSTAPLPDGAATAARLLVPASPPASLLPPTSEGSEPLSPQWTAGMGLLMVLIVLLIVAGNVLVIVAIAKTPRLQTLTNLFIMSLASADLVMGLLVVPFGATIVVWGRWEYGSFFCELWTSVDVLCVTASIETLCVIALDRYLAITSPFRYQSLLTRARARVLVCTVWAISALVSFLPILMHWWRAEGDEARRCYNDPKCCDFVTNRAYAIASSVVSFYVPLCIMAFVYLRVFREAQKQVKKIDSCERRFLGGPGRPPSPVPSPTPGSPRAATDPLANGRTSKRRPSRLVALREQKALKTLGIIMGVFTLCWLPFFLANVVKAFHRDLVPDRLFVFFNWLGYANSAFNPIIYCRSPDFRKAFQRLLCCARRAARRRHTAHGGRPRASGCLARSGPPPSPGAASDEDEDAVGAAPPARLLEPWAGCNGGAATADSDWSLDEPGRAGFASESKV
Test [4] has as its target T1, Adrenergic receptor alpha-2. Nature of the test: Binding affinity against alpha 2-Adrenergic receptor in guinea pig cerebral cortical membranes by displacement of [3H]clonidine. Also on record: species or system Cavia porcellus. To be noted: target entry is the homologue from another species. The method, boiled down:
as §1

Test [5] concerns the target Beta-1 adrenergic receptor (Rattus norvegicus) (UniProt P18090). Nature of the test: Binding affinity against beta-1 adrenergic receptor in rat cerebral cortical membranes by displacement of Dihydro-[3H]-alprenolol.

Where only a bound is given, the exact number is not on record here.

Sequence of Beta-1 adrenergic receptor (Rattus norvegicus) (P18090 whole entry, looked up): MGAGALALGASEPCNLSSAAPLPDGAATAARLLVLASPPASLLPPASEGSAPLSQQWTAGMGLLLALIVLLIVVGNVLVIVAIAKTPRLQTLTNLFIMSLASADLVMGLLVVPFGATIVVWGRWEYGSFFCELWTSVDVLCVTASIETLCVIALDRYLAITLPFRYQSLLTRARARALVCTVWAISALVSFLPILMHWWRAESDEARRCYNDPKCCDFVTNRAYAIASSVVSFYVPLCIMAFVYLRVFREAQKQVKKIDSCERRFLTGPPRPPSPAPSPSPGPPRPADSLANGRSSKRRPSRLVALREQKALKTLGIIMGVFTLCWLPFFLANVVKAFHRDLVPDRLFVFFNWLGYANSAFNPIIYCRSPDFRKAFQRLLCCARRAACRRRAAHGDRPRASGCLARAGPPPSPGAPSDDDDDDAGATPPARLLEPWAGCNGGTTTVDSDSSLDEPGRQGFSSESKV

A word on the EC50: it is the midpoint of the concentration-response curve. Higher therefore signals lower potency in that assay. What is called Ki is a dissociation constant, usually derived from enzyme kinetics or from competition with a known ligand. `CNCC(O)c1ccc(O)c(O)c1F` (stereo not given) registered an EC50 in test [1] of more than 5000 nM. Also, the Ki in test [2] is 66 nM.
Consider `CNCC(O)c1cc(O)c(O)cc1F` (stereo not given), for which the half-maximal effective concentration (EC50) in test [1] was 100 nM; on Adrenergic receptor beta, more than 1500 nM; in test [3], more than 1500 nM. In addition, the figures for the Ki in test [4] and in test [5] were 9 nM and 63000 nM, respectively.
Regarding `NCC(O)c1ccc(O)c(O)c1F` (stereo not given), in test [4], the Ki stood at 700 nM.
In test [3], `CNC[C@H](O)c1ccc(O)c(O)c1` [EPINEPHRINE] returned an EC50 of 260 nM. The same compound came in with a Ki in test [5] of 3000 nM.

The values above are taken from ChEMBL document CHEMBL1123982, “Syntheses and adrenergic activities of ring-fluorinated epinephrines” (J Med Chem, 1988).
